# Source: PubChem BioAssay
# A selection: hits, their analogues and other compounds. The true share with any hit is near 0.72%.
# hIAP act: increases human intestinal alkaline phosphatase activity; purified human IAP, CDP-Star luminescence, 30 min; stronger effect = higher value; 1 = vehicle-only enzyme, 0 = enzyme-free background; 0.16% of 330,000 active; activation factor at 10 µM;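 active = activation factor of the enzyme at least 2-fold when tested at 20 µM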
# Target sequence (P09923 whole entry, looked up): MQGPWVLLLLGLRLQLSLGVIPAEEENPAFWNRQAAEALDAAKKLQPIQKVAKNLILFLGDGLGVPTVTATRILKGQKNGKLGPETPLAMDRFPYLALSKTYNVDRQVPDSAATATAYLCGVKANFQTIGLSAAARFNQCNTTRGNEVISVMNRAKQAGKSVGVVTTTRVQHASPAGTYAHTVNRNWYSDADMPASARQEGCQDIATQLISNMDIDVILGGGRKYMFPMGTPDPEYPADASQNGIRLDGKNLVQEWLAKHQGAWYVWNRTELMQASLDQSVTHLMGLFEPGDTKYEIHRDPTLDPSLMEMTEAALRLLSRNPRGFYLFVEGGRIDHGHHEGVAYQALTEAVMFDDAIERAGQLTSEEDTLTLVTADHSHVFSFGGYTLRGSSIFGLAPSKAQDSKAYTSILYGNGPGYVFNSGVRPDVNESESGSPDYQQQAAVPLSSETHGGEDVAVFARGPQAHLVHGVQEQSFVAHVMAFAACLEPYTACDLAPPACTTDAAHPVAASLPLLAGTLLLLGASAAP
# hIAP block: blocks human intestinal alkaline phosphatase; 0.12% of 330,000 active; purified IAP, CDP-Star luminescence, 30 min; inhibition, % at 10 µM; P09923;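 active = inhibition reaching a set limit with compound at 10 µM in the primary screen, cut at about 35% in these data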;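 note: plate controls were DMSO wells with enzyme for no effect and no-enzyme buffer wells for full effect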
# mIAP activ: mouse IAP activation; muIAP, CDP-Star luminescence, 30 min; stronger effect = higher value; 1 = vehicle-only enzyme signal, 0 = enzyme-free wells; activation factor at 10 µM; 0.24% of 330,000 active; AID 2805;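 active = activation factor of at least 2 at 20 µM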
#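 Assay system: mouse IAP enzyme; reagent: chemiluminescent substrate CDP-Star; dosing: test compounds delivered from DMSO solution; schedule: 30 min at room temperature; measured by: luminescence from enzymatic CDP-Star hydrolysis; controls: DMSO-only wells and no-enzyme negative control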
# bIAP act: intestinal alkaline phosphatase (bovine) activation | purified bovine IAP, CDP-star luminescence, 30 min; stronger effect = higher value; fold of DMSO-control signal, blank-subtracted | activation factor at 20 µM | 0.17% of 200,000 active | AID 1016;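 active = activation factor of 2 or more at 20 µM, a signal rise over negative controls twice the positive control's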
# bIAP inh: blocks bovine intestinal alkaline phosphatase activity; purified bovine IAP, CDP-star luminescence, 30 min; 190,000 tested, under 10 active; inhibition, % at 20 µM;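 active = over 50% inhibition of intestinal alkaline phosphatase at 20 µM in the single-dose screen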
#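 test system = bovine IAP enzyme | medium = DEA buffer 100 mM, pH 9.8, with MgCl2 1.0 mM, ZnCl2 0.02 mM | detection = luminescence | dosing = single compound dose of 20 µM, 2% DMSO final | incubation = 30 min reaction at room temperature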
# mIAP inh: blocks mouse intestinal alkaline phosphatase. inhibition, % at 10 µM. purified mouse IAP, CDP-Star luminescence, 30 min. 0.2% of 330,000 active. AID 2806;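 active = inhibition of at least 40% at 10 µM in the primary screen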;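 note: plate controls were DMSO with enzyme for no effect and no enzyme wells for full effect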
# mIAP inh confirm: mouse IAP inhibition confirmation; shares compounds with mIAP inh; purified mouse IAP, CDP-Star luminescence, 30 min; inhibition, % at 10 µM; 4.7% of 11,000 active; AID 434971;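 active = inhibition of at least 40% at 10 µM in either of the two replicates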;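 note: plate controls were DMSO wells with enzyme for no effect and buffer wells lacking enzyme for full effect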
# Active calls of the source: *; i = inactive; · = not tested or not shown.
SMILES,hIAP act,hIAP block,mIAP activ,bIAP act,bIAP inh,mIAP inh,mIAP inh confirm
CC(=O)c1ccc(NC(=O)C(C)Oc2ccc(N(C)S(=O)(=O)c3ccc(C)cc3)cc2)cc1 (stereo unspecified),0.82,18,0.98,·,·,2,·
CC(C)COc1ccc(C(=O)Nc2ncn[nH]2)cc1,1.1,-10,1.1,·,·,-12,·
Oc1cccc(C=NCc2ccccc2)c1O,1.1,-6,0.42,0.8,16,58*,63*
Cc1ccc(Cl)c(OCC(=O)Nc2ccc3c(c2)OCCO3)c1,0.94,6,0.96,0.9,10,4,·
COc1ccc(NC(=O)Nc2ccc3c(c2)C(=O)N([C@H](C)CO)C[C@H](C)[C@@H](CN(C)S(=O)(=O)c2cccs2)O3)cc1,1,-4,2.7*,·,·,-175,-110
CCOc1ccccc1N1CCN(S(=O)(=O)c2ccc3c4c(cccc24)C(=O)N3)CC1,1.1,-10,0.41,0.9,6,59*,56*
COc1ccc(C)cc1N(CC(=O)N1CCCCCC1)S(=O)(=O)c1ccccc1,0.95,5,1.1,·,·,-7,·
COc1c(-c2ccc(O)cc2)oc2cc(O)cc(O)c2c1=O,0.71,28,0.87,·,·,13,·
NC(=O)c1cc(S(=O)(=O)NCCc2ccc(S(N)(=O)=O)cc2)cs1,1,-5,0.96,·,·,4,·
Cc1ccc(C(=O)Nc2nnc(CC(=O)N/N=C/c3ccncc3)s2)cc1,0.99,1,0.83,1.1,-7,17,·
COc1ccc(NC(=O)N(C)C[C@H]2Oc3ccc(NC(=O)NC(C)C)cc3C(=O)N([C@H](C)CO)C[C@@H]2C)cc1,1.2,-19,1.1,·,·,-13,·
Cc1cc(S(=O)(=O)Nc2ccc(C(=O)NCCCN3CCCC3=O)cc2)ccc1F,1.1,-5,0.92,·,·,8,·
O=C(Nc1cccc(-c2cccc(Cl)c2)c1)C1CCN(Cc2ccc(CO)o2)CC1,1.1,-12,4*,·,·,-296,-161
COc1ccc(CN(C)CC(=O)NCC(=O)Nc2c(C)cccc2C)cc1,0.91,9,1.1,·,·,-12,·
O=C(Cc1ccc2c(c1)OCO2)NN=Cc1ccc([N+](=O)[O-])o1,1.2,-15,0.46,·,·,54*,69*
O=C(Nc1nc(-c2ccco2)c(-c2ccco2)s1)c1c(F)cccc1Cl,0.84,16,0.3,·,·,70*,72*
O=C(CN(c1ccccc1)S(=O)(=O)c1ccccc1)Nc1ccc(F)cc1,0.93,7,1.1,·,·,-11,·
CCN1C(=O)[C@H]2[C@H]3CN=C(SCC(=O)c4ccccc4)N3[C@@](C)(C(=O)OC)[C@H]2C1=O,·,·,0.94,·,·,6,·
Cc1cc(O)c2c(c1O)C(=O)[C@]13C(=C2O)C(=O)[C@@H]2[C@@H](O)[C@H]1[C@@H]1[C@H](O)[C@H]3C(=O)C3=C(O)c4c(O)cc(C)c(O)c4C(=O)[C@]312,0.95,5,0.53,·,·,47*,41*
C/C(CC(=O)NC1CCCC1)=N\NC(=O)c1ccc([N+](=O)[O-])c(Cl)c1,·,·,·,1.1,-6,·,·
CCOc1ccc(NC(=O)CN2C(=O)COc3ccc(S(=O)(=O)N4CCCCC4)cc32)cc1,0.94,6,1.1,·,·,-6,·
c1coc(C2Nc3cccc4cccc(c34)N2)c1,1,-3,0.48,0.7,31,52*,69*
Cc1cc(-c2nc3c4c5c(sc4[nH]c(=O)n3n2)CCC5)c(C)o1,1.1,-12,0.51,1,-4,49*,66*
CC(C)N1CC(C(=O)Nc2ccccc2)CC1=O (stereo unspecified),1.2,-15,1,0.9,7,-2,·
C#CCOCCOCCOCCNc1nc(N2CCN(C(=O)CCCCCCCCCCNC(=O)Cn3cc(CCCCCN)nn3)CC2)nc(N2CCN(C(=O)CCCCCCCCCCNC(=O)[C@H]([C@@H](C)CC)n3cc(CCCCN=C(N)N)nn3)CC2)n1,1.2,-19,9.7*,·,·,i,i
SMILES,hIAP act,hIAP block,mIAP activ,bIAP act,bIAP inh,mIAP inh,mIAP inh confirm
CC(=O)c1ccc(OCc2ccc(C(=O)c3ccccc3)cc2)cc1,1,-3,1,1.1,-10,0,·
COc1ccccc1[C@H]1C(c2ccccc2)=NN(c2ccccc2)[C@@H]1CO,·,·,2.2*,·,·,-116,-99
O=C(NCC(O)c1ccc([N+](=O)[O-])cc1)C1=COCCO1 (stereo unspecified),1,-2,1,·,·,-5,·
Oc1cccc(O)c1O,1,0,0.48,·,·,52*,58*
Nc1nc(-c2ccco2)c(-c2ccco2)s1,0.75,25,0.33,0.8,22,67*,69*
CCN(CC)CCOC(=O)c1ccc(NC(=S)NC(=O)/C=C/c2ccco2)cc1,0.89,11,0.91,·,·,9,·
Nc1c(C(=O)Nc2ccccc2F)sc2nc(-c3ccco3)ccc12,0.92,8,0.53,0.9,15,48*,61*
c1ccc2[nH]c(CCCCc3nc4ccccc4[nH]3)nc2c1,1.4,-43,1.1,·,·,-6,·
O=C1/C(=C/c2ccco2)SC(=S)N1C1CCS(=O)(=O)C1 (stereo unspecified),1.3,-31,0.33,1.2,-22,67*,71*
COc1ccc(CCNC(=O)c2nn(C)cc2Cl)cc1,1.1,-11,1,0.9,10,-1,·
Cc1cc(O)c(Sc2ncn[nH]2)cc1NS(=O)(=O)c1ccc(Cl)cc1,1.1,-10,0.53,·,·,47*,44*
Cc1ccc(CNC(=O)c2cc(-c3cc(C)cc(C)c3O)n[nH]2)cc1,1.9,-90,1.2,·,·,-21,·
COc1ccc(C(C(=O)NC(C)(C)C)N(CCC(C)C)C(=O)CCC(=O)Nc2cc(C)on2)cc1 (stereo unspecified),0.99,1,0.94,·,·,6,·
Cc1ccc(N/C(N)=N/c2nc(C)cc(N3CCCCC3)n2)c(C)c1,3.1*,-207,3.7*,8.4*,i,-270,-322
Cc1sc2nc(SCC(=O)Nc3cccc(S(N)(=O)=O)c3)[nH]c(=O)c2c1C,0.97,3,0.49,·,·,51*,62*
